This note sets out measurements from ChEMBL document CHEMBL1133565 (J Med Chem, 2000).

Experiment [1] deals with T1, Sodium-dependent dopamine transporter (Homo sapiens, UniProt Q01959). The experiment in a line: Ratio of dopamine uptake to dopamine binding.
Experiment [2] has as its target T2, Sodium-dependent serotonin transporter (Homo sapiens, UniProt P31645). The experiment in a line: Binding affinity against cloned serotonin human transporter using 40-80 PM [125I]RTI. The essentials:
(§1)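 Membranes from cells expressing recombinant human transporters: DAT in C6 cells, later HEK293; SERT and NET in HEK293. Cells lysed (2 mM HEPES, 1 mM EDTA), spun at 30000g, resuspended in 0.32 M sucrose, about 15 µg protein. GF/C filtration. Duplicates; IC50 converted to Ki by Cheng-Prusoff.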
Target sequence in this assay (P31645 whole entry): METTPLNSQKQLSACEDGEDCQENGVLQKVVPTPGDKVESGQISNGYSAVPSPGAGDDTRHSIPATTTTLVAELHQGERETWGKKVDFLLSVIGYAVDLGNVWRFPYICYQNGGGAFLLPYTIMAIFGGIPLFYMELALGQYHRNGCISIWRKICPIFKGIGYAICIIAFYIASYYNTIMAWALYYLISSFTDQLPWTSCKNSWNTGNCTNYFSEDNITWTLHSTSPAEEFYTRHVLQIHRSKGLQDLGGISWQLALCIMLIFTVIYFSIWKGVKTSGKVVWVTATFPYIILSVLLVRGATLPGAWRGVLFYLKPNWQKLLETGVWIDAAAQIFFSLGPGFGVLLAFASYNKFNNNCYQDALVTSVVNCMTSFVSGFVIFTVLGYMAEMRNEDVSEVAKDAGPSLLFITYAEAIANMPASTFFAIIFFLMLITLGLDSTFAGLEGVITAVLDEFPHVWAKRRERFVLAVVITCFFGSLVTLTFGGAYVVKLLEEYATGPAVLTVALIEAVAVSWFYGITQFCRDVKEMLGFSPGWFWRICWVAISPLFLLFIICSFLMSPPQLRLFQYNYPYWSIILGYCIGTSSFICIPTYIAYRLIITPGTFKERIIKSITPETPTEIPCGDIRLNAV

The target in experiment [3] is T1, Sodium-dependent dopamine transporter. In words: Inhibition of reuptake of [3H]DA (20 nM) by dopamine transporter. The essentials:
(§2)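 Uptake used whole confluent cells: hSERT in HEK293; hDAT in C6, later HEK293. Cells were washed and scraped in PBS at 25 °C, then preincubated 10 min with drug in Krebs HEPES at 25 °C. [3H]5HT or [3H]DA was added at 20 nM final for 10 min, then filtered on 0.05% polyethylenimine-soaked filters. Six drug concentrations, each in triplicate.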

The target in experiment [4] is T2, Sodium-dependent serotonin transporter. The experiment in a line: Ratio of serotonin uptake to serotonin binding.
Target sequence in this assay (P31645 whole entry, looked up): as the sequence (P31645 whole entry) above
The target of experiment [5] is T1, Sodium-dependent dopamine transporter. In words: Binding affinity against cloned human dopamine transporter using 40-80 pM [125I]RTI. The essentials: as §1
The target in experiment [6] is T2, Sodium-dependent serotonin transporter. The experiment in a line: Inhibition of reuptake of [3H]5-HT (20 nM) by serotonin transporter. The essentials:
as §2
Target sequence in this assay (P31645 whole entry): as above

Experiment [7] has as its target T3, Sodium-dependent noradrenaline transporter (Homo sapiens, UniProt P23975). The experiment in a line: Inhibition of reuptake of [3H]-NE (20 nM) by norepinephrine transporter.
Target sequence in this assay (P23975 whole entry): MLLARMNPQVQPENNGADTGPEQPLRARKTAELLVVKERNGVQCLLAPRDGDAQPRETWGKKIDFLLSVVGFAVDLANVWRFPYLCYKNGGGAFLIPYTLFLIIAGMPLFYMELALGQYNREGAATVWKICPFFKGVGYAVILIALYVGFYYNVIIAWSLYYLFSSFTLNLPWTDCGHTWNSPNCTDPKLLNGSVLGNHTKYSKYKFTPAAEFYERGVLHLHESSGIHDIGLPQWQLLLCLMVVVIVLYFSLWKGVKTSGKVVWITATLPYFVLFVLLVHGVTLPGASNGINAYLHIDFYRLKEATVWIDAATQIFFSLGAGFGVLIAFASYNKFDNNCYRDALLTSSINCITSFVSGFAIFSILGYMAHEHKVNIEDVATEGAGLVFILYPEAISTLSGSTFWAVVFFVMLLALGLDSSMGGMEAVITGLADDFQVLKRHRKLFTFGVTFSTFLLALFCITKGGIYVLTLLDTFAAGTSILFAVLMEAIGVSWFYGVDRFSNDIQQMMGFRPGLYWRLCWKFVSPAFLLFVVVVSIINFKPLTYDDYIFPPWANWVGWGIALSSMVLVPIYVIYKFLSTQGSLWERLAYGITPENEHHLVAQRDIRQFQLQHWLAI
In experiment [8] the target is Monoamine transporters; serotonin & dopamine (Homo sapiens) (UniProt P31645+Q01959). The experiment in a line: Ratio of inhibition of serotonin uptake to inhibition of dopamine uptake. The experiment is classed as protein assay.
Chain of Monoamine transporters; serotonin & dopamine (Homo sapiens) (P31645 whole entry, looked up): as the sequence (P31645 whole entry) above
Chain of Monoamine transporters; serotonin & dopamine (Homo sapiens) (Q01959 whole entry, looked up): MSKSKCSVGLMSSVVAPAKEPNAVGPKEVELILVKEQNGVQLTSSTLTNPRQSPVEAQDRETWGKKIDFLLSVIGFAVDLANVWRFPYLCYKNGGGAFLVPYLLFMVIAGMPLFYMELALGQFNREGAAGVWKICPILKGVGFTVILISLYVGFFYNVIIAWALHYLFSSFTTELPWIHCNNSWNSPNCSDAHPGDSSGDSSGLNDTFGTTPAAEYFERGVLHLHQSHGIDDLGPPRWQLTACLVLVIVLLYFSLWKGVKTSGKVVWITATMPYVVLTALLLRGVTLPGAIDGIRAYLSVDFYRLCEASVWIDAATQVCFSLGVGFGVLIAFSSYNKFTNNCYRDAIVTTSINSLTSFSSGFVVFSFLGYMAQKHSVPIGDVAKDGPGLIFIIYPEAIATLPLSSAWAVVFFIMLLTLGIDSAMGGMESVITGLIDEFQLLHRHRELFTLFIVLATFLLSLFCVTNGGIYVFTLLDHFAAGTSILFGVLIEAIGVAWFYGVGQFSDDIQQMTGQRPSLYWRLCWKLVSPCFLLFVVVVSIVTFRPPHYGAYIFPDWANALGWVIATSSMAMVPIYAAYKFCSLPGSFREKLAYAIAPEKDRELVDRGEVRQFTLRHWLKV
The target of experiment [9] is T3, Sodium-dependent noradrenaline transporter. The experiment in a line: Binding affinity against norepinephrine cloned human transporter using 40-80 pM [125I]RTI.
Target sequence in this assay (P23975 whole entry): as the sequence (P23975 whole entry) above
Experiment [10] shares this target. In words: Ratio of norepinephrine uptake to norepinephrine binding.
Target sequence in this assay (P23975 whole entry, looked up): as the sequence (P23975 whole entry) above
The species entered for another experiment is Mus musculus. The experiment in a line: Effective dose on 8 hr locomotor assay in mice (value is standard error of the population of 72 independent determinations). The experiment is classed as functional. The essentials: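 Groups of 8 nonhabituated male Swiss-Webster mice (Hsd:ND4, 2-3 months), dosed ip in 0.9% saline vehicle just before testing. Horizontal photobeam breaks counted in 10-min bins for 8 h from 0800 h, one mouse per chamber.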

Where only a bound is given, the exact number is not on record here.

T1 sequence (Q01959 whole entry): as the sequence (Q01959 whole entry, looked up) above

Broadly, the Ki is a measure of affinity in units of concentration, obtained from inhibition or displacement. A low value points to higher affinity. By IC50 is commonly meant the concentration that inhibits the measured activity by half. With `CC(C)N(C)[C@H]1C[C@@H](c2ccc(Cl)c(Cl)c2)c2ccccc21`, the Ratio in experiment [1] turned out to be 1.4; in experiment [4], 25; in experiment [8] it was 1.9. In addition, the figures for the Ki in experiment [2], in experiment [5] and in [9] were 73 nM, 680 nM and 650 nM, respectively. The results for the 50% inhibitory concentration (IC50) in experiment [3], in experiment [6] and in experiment [7] were 960 nM, 1800 nM and 1800 nM, respectively.

As for `CCN[C@H]1C[C@@H](c2ccc(Cl)c(Cl)c2)c2ccccc21`, the results for the Ratio in experiment [1], in [4] and in experiment [8] were 11, 4 and 0.02, respectively. The Ki in experiment [2] is 4.7 nM; in [5], 140 nM. Moreover, the figures for the 50% inhibitory concentration (IC50) in [3], in experiment [6] and in experiment [7] were 1000 nM, 19 nM and 170 nM, respectively.

As for `CCCN(C)[C@H]1C[C@@H](c2ccc(Cl)c(Cl)c2)c2ccccc21` (relative stereo), the Ratio in experiment [1] was found to be 0.83; in experiment [4] it was 4; in experiment [10] it was 0.27; in [8], 0.8. For the same compound, the figures for the inhibition constant (Ki) in experiment [2] and in [9] were 200 nM and 2000 nM, respectively. Besides, the concentration for half-maximal inhibition (IC50) in experiment [3] was 1000 nM; in experiment [6] it was 810 nM; in experiment [7] it was 540 nM.

Turning to `CC(C)(C)N[C@H]1C[C@@H](c2ccc(Cl)c(Cl)c2)c2ccccc21` (relative stereo), the Ratio in experiment [1] is 2.3; in experiment [10], 1.6. Also, the inhibition constant Ki came to 1700 nM in experiment [2], 650 nM in experiment [5] and 1100 nM in [9]. In addition, the values for the IC50 in experiment [3], in [6] and in experiment [7] were 1500 nM, more than 10000 nM and 1800 nM, respectively.

By ED50 is commonly meant the dose that gives a 50% effect, or the effect in half of the subjects. The low end stands for greater potency, the high end for weaker potency. Take `Clc1ccc([C@@H]2C[C@@H](NCc3ccccc3)c3ccccc32)cc1Cl` (relative stereo): the Ratio in experiment [1] worked out at 1.6. Besides, the inhibitory constant (Ki) in experiment [2] was 380 nM; in [5], 80 nM; in [9] it was 460 nM. Moreover, the half-inhibitory concentration (IC50) was 130 nM in experiment [3], more than 10000 nM in [6] and 2600 nM in experiment [7]. For the same compound, the median effective dose (ED50) in the experiment listed under Mus musculus is more than 20 mg/kg.

With `CCCN[C@H]1C[C@@H](c2ccc(Cl)c(Cl)c2)c2ccccc21` (relative stereo), the Ratio in [1] is 2.2; in experiment [4] it was 2.6; in experiment [10] it was 1.2; in experiment [8], 2.1. Besides, the Ki in experiment [2] turned out to be 500 nM; in experiment [5] it was 280 nM; in experiment [9], 540 nM. Further, the values for the IC50 in experiment [3], in experiment [6] and in experiment [7] were 620 nM, 1300 nM and 630 nM, respectively.

Turning to `Clc1ccc([C@@H]2C[C@H](NCc3ccccc3)c3ccccc32)cc1Cl` (relative stereo), the Ki in [2] amounted to 2100 nM; in experiment [5], 1100 nM; in [9] it was 4800 nM. In addition, the IC50 was 5300 nM in experiment [3], more than 10000 nM in experiment [6] and more than 10000 nM in [7].

With `CN(C)[C@H]1C[C@@H](c2ccc(Cl)c(Cl)c2)c2ccccc21` (relative stereo), the Ratio in [1] is 8.7; in experiment [4], 2.3; in experiment [8], 0.01. The inhibition constant Ki was determined as 2.4 nM in experiment [2], 63 nM in [5] and 150 nM in experiment [9]. Also, the values for the IC50 in experiment [3], in [6] and in experiment [7] were 550 nM, 5.5 nM and 86 nM, respectively.

With `CCN[C@@H]1C[C@@H](c2ccc(Cl)c(Cl)c2)c2ccccc21` (relative stereo), the Ratio in [1] is 7.5; in [4], 6.5; in experiment [8] it was 0.21. Further, the Ki in experiment [2] was 2 nM; in [5], 8.1 nM; in experiment [9] it was 48 nM. Also, the IC50 in experiment [3] was 61 nM; in [6], 13 nM; in experiment [7], 28 nM. This compound also registered an ED50 in the experiment filed under Mus musculus of 1 mg/kg.

As for `CN([C@@H]1C[C@@H](c2ccc(Cl)c(Cl)c2)c2ccccc21)C(C)(C)C` (relative stereo), the Ratio in experiment [1] was found to be 3. In addition, the Ki in [2] stood at 4700 nM; in experiment [5], 890 nM; in experiment [9], 440 nM. Also, the IC50 was 2700 nM in [3], more than 10000 nM in [6] and 1000 nM in experiment [7].

For the compound `CN(Cc1ccccc1)[C@H]1C[C@@H](c2ccc(Cl)c(Cl)c2)c2ccccc21` (relative stereo), the inhibitory constant (Ki) is 300 nM in [2], more than 10000 nM in [5] and more than 10000 nM in experiment [9]. Also, the Ratio in [4] turned out to be 2.3. Moreover, the 50% inhibitory concentration (IC50) in experiment [6] was 700 nM; in experiment [7] it was more than 10000 nM.

For `CN(Cc1ccccc1)[C@@H]1C[C@@H](c2ccc(Cl)c(Cl)c2)c2ccccc21` (relative stereo), the Ratio in experiment [1] came out at 4.6; in [4], 21; in [8], 6.7. Also, the Ki in experiment [2] was determined as 180 nM; in experiment [5], 120 nM; in [9] it was 2800 nM. In addition, the half-inhibitory concentration (IC50) in [3] amounted to 550 nM; in [6], 3700 nM; in experiment [7] it was 1600 nM. The ED50 in the experiment listed under Mus musculus is 5.7 mg/kg.

Take `CN([C@H]1C[C@@H](c2ccc(Cl)c(Cl)c2)c2ccccc21)C(C)(C)C` (relative stereo): the Ki is more than 10000 nM in experiment [2], 2800 nM in experiment [5] and 2200 nM in [9]. The IC50 in experiment [3] and in experiment [7] was more than 10000 nM each time.

For `CC(C)N[C@H]1C[C@@H](c2ccc(Cl)c(Cl)c2)c2ccccc21` (relative stereo), the Ratio in experiment [1] is 3.1; in experiment [4], 2.3; in [10], 0.43; in experiment [8], 0.21. Also, the values for the inhibition constant Ki in [2], in [5] and in experiment [9] were 130 nM, 450 nM and 3500 nM, respectively. The IC50 in [3] is 1400 nM; in experiment [6], 300 nM; in [7], 1500 nM.

Turning to `CN(C)[C@@H]1C[C@@H](c2ccc(Cl)c(Cl)c2)c2ccccc21` (relative stereo), the Ratio in experiment [1] was 11; in experiment [4] it was 200; in experiment [8] it was 0.033.

`CN[C@@H]1C[C@@H](c2ccc(Cl)c(Cl)c2)c2ccccc21` (relative stereo) [(R,S)-INDATRALINE] returned an ED50 in the experiment filed under Mus musculus of 1.2 mg/kg.

On to `CN(C)[C@@H]1C[C@@H](c2ccc(Cl)c(Cl)c2)c2ccccc21` (stereo in doubt; (+)) [listing 1 of 2 here], for which the inhibition constant (Ki) in experiment [2] amounted to 0.06 nM; in [5], 8.7 nM; in [9], 52 nM. Besides, the 50% inhibitory concentration (IC50) in experiment [3] turned out to be 120 nM; in [6], 6.3 nM; in experiment [7], 21 nM. Moreover, it took a dose of 0.96 mg/kg to reach the 50% effect level in the experiment listed under Mus musculus (ED50).

With `CN(C)[C@@H]1C[C@@H](c2ccc(Cl)c(Cl)c2)c2ccccc21` (stereo in doubt; (+)) [listing 2 of 2 here], the Ratio in experiment [1] amounted to 14; in experiment [4], 110; in experiment [8], 0.053.

Take `CN(C)[C@@H]1C[C@@H](c2ccc(Cl)c(Cl)c2)c2ccccc21` (stereo in doubt; (-)) [listing 1 of 2 here]: the results for the Ki in experiment [2], in experiment [5] and in experiment [9] were 3.6 nM, 38 nM and 130 nM, respectively. Besides, the 50% inhibitory concentration (IC50) in [3] came out at 650 nM; in experiment [6] it was 130 nM; in [7], 130 nM.

Regarding `CN(C)[C@@H]1C[C@@H](c2ccc(Cl)c(Cl)c2)c2ccccc21` (stereo in doubt; (-)) [listing 2 of 2 here], the Ratio in experiment [1] stood at 17; in experiment [8], 0.02.
